Experimental data published in ChEMBL document CHEMBL4477155, “Simplified Bryostatin Analogues Protect Cells from Chikungunya Virus-Induced Cell Death” (J Nat Prod, 2016).

Columns and labels:
[1] = test system: Chikungunya virus; test: Antiviral activity against Chikungunya virus Indian Ocean 899 infected in African green monkey BGM cells assessed as inhibition of virus-induced cytopathic effect after 5 days by MTS/PMS based […] analysis; type: functional, organism-based; settings: Indian Ocean 899, BGM, 120 h
[2] = Cytotoxicity against African green monkey BGM cells assessed as reduction in cell viability after 5 days by MTS/PMS based microscopic analysis; settings: chlorocebus aethiops
Outline: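 Uninfected BGM cells (2.5 × 10^4 cells/well, adhered overnight) exposed to compound dilution series in MEM with 2% FBS at 37 °C, 5% CO2; metabolic activity read by MTS/PMS, with microscopic check of monolayer morphology. CC50 = concentration reducing overall metabolic activity by 50%, by logarithmic interpolation.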

Compound | EC50 [1] [µM] | CC50 at 120 h [2] [µM]
CCC/C=C/C=C/C(=O)O[C@H]1/C(=C/C(=O)OC)C[C@H]2C[C@H]([C@@H](C)O)OC(=O)C[C@H](O)C[C@@H]3C[C@H](O)C(C)(C)[C@](O)(C[C@@H]4C/C(=C/C(=O)OC)C[C@H](/C=C/C(C)(C)[C@]1(O)O2)O4)O3 | > 96 | > 96
C=C1C[C@H]2C[C@@H]3O[C@@H](CCC3(C)C)C[C@@H](O)CC(=O)O[C@@H](CO)C[C@@H]3C/C(=C\C(=O)OC)[C@H](OC(=O)CCCCCCC)[C@@](O)(O3)C(C)(C)/C=C/[C@@H](C1)O2 | 0.35 | 
CCC/C=C/C=C/C(=O)O[C@H]1/C(=C/C(=O)OC)C[C@H]2C[C@H]([C@@H](C)O)OC(=O)C[C@H](O)C[C@@H]3C[C@H](OC(C)=O)C(C)(C)[C@](O)(C[C@@H]4C/C(=C/C(=O)OC)C[C@H](/C=C/C(C)(C)[C@]1(O)O2)O4)O3 [BRYOSTATIN 1] | > 96 | 
